Experimental data as given in publication PMC4459094 (FEBS Open Bio, 2015).

Tests used:
hMIP = settings: continuous activity assay with fluorogenic substrate Abz-GFSPFRQ-EDDnp; cited from earlier work
[1] = target: T1, recombinant human mitochondrial intermediate peptidase (hMIP) (Homo sapiens, UniProt Q99797); assay: Hydrolysis of FRET peptides by hMIP in solution; assay type: biochemical; settings: analogue without the P8 and P5 versus Abz-FRSGQPLQNKVQLQ-EDDnp
T1 sequence (Q99797 36-713): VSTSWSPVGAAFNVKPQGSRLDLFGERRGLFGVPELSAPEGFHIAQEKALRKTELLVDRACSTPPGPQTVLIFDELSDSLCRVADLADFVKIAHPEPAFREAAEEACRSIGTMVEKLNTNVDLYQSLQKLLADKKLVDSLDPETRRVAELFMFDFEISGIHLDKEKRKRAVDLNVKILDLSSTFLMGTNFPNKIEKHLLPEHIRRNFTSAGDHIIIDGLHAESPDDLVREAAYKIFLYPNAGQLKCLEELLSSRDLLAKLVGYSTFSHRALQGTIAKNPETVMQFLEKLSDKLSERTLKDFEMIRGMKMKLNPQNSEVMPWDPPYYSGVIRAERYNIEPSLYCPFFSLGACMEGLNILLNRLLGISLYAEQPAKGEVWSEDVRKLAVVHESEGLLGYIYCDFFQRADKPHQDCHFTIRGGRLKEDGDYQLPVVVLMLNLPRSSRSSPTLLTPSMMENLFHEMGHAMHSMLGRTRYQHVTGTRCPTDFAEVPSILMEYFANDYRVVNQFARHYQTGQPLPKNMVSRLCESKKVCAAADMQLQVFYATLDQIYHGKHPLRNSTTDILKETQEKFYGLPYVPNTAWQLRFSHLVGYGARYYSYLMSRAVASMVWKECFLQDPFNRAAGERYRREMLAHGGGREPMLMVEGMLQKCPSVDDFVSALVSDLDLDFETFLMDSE
How it was run: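 Recombinant human MIP with an N-terminal His6 tag replacing the mitochondrial signal sequence, expressed in E. coli BL21(DE3)pLysS and purified by Ni-affinity then anion-exchange chromatography. Abz/EDDnp FRET peptide hydrolysis was followed fluorometrically (ex 320, em 420 nm). Rates were converted to moles per second using standard peptide fluorescence before and after total hydrolysis, with under 10% substrate consumed. kcat, KM and kcat/KM are given as means ± SD.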

fold lower specificity constant than Abz-FRSGQPLQNKVQLQ-EDDnp [1] [fold]	Molecule	inhibition of hMIP (hMIP)
–	C[C@H](CS)C(=O)N1CCC[C@H]1C(=O)O [captopril]	small level of inhibition
–	O=C(O)CNC(=O)C(CS)Cc1ccccc1 (stereo not drawn) [thiorphan]	small level of inhibition
7	Abz-QPLQNKVQ-EDDnp [Abz-QPLQ↓NKVQ-EDDnp]	–
